Experimental data from ChEMBL document CHEMBL1122089, “Synthesis and biological activity of some very hydrophobic superagonist analogues of luteinizing hormone-releasing hormone” (1982).

Key:
[1] = species on record: Rattus norvegicus; assay: Suppression of estrus cyclicity in rat relative to [D-Trp6, ProNHEt9].; assay type: functional
[2] = species on record: Rattus norvegicus; assay: Suppression of estrus cyclicity in rat.; assay type: functional
Method in brief: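 Adult female Sprague-Dawley rats (~160 g), groups of 10, 14:10 light/dark, food and water ad libitum. Compound in 0.1% BSA-saline vehicle given sc twice daily (0800, 1630 h), 0.1 or 0.2 mL/injection, 14 consecutive days; at least four doses at 2-fold dilutions; vehicle and positive controls. Daily vaginal lavage; percent of rats in persistent diestrus from day 4 plotted against log dose; ED50 in µg/injection.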

Compound	Potency [1]	ED50 [2]
CCNC(=O)[C@@H]1CCCN1C(=O)[C@H](CCCN=C(N)N)NC(=O)[C@H](CC(C)C)N(C)C(=O)[C@@H](Cc1ccc2ccccc2c1)NC(=O)[C@H](Cc1ccc(O)cc1)NC(=O)[C@H](CO)NC(=O)[C@H](Cc1c[nH]c2ccccc12)NC(=O)[C@H](Cc1c[nH]cn1)NC(=O)[C@@H]1CCC(=O)N1	1.8	0.12 µg
CC(C)C[C@H](NC(=O)[C@@H](Cc1ccc2ccccc2c1)NC(=O)[C@H](Cc1ccc(O)cc1)NC(=O)[C@H](CO)NC(=O)[C@H](Cc1c[nH]c2ccccc12)NC(=O)[C@H](Cc1c[nH]cn1)NC(=O)[C@@H]1CCC(=O)N1)C(=O)N[C@@H](CCCN=C(N)N)C(=O)N1CCC[C@H]1C(=O)NCC(N)=O	1.9	0.07 µg
Cc1cc(C)c(C[C@@H](NC(=O)[C@H](Cc2ccc(O)cc2)NC(=O)[C@H](CO)NC(=O)[C@H](Cc2c[nH]c3ccccc23)NC(=O)[C@H](Cc2c[nH]cn2)NC(=O)[C@@H]2CCC(=O)N2)C(=O)N[C@@H](CC(C)C)C(=O)N[C@@H](CCCN=C(N)N)C(=O)N2CCC[C@H]2C(=O)NCC(N)=O)c(C)c1	2	0.07 µg
CC(C)C[C@H](NC(=O)[C@@H](Cc1c2ccccc2cc2ccccc12)NC(=O)[C@H](Cc1ccc(O)cc1)NC(=O)[C@H](CO)NC(=O)[C@H](Cc1c[nH]c2ccccc12)NC(=O)[C@H](Cc1c[nH]cn1)NC(=O)[C@@H]1CCC(=O)N1)C(=O)N[C@@H](CCCN=C(N)N)C(=O)N1CCC[C@H]1C(=O)NCC(N)=O	0.5	0.27 µg
COc1cc(C[C@@H](NC(=O)[C@H](Cc2ccc(O)cc2)NC(=O)[C@H](CO)NC(=O)[C@H](Cc2c[nH]c3ccccc23)NC(=O)[C@H](Cc2c[nH]cn2)NC(=O)[C@@H]2CCC(=O)N2)C(=O)N[C@@H](CC(C)C)C(=O)N[C@@H](CCCN=C(N)N)C(=O)N2CCC[C@H]2C(=O)NCC(N)=O)cc(OC)c1OC	1.4	0.09 µg
CC(C)C[C@H](NC(=O)[C@@H](Cc1ccc(-c2ccccc2)cc1)NC(=O)[C@H](Cc1ccc(O)cc1)NC(=O)[C@H](CO)NC(=O)[C@H](Cc1c[nH]c2ccccc12)NC(=O)[C@H](Cc1c[nH]cn1)NC(=O)[C@@H]1CCC(=O)N1)C(=O)N[C@@H](CCCN=C(N)N)C(=O)N1CCC[C@H]1C(=O)NCC(N)=O	1.4	–
Cc1cc(C)c(C[C@@H](NC(=O)[C@H](Cc2ccc(O)cc2)NC(=O)[C@H](CO)NC(=O)[C@H](Cc2c[nH]c3ccccc23)NC(=O)[C@H](Cc2c[nH]cn2)NC(=O)[C@@H]2CCC(=O)N2)C(=O)N(C)[C@@H](CC(C)C)C(=O)N[C@@H](CCCN=C(N)N)C(=O)N2CCC[C@H]2C(=O)NCC(N)=O)c(C)c1	1.1	–
CCNC(=O)[C@@H]1CCCN1C(=O)[C@H](CCCN=C(N)N)NC(=O)[C@H](CC(C)C)NC(=O)[C@@H](Cc1c[nH]c2ccccc12)NC(=O)[C@H](Cc1ccc(O)cc1)NC(=O)[C@H](CO)NC(=O)[C@H](Cc1c[nH]c2ccccc12)NC(=O)[C@H](Cc1c[nH]cn1)NC(=O)[C@@H]1CCC(=O)N1	1	0.14 µg
CCNC(=O)[C@@H]1CCCN1C(=O)[C@H](CCCN=C(N)N)NC(=O)[C@H](CC(C)C)NC(=O)[C@@H](Cc1ccc2ccccc2c1)NC(=O)[C@H](Cc1ccc(O)cc1)NC(=O)[C@H](CO)NC(=O)[C@H](Cc1c[nH]c2ccccc12)NC(=O)[C@H](Cc1c[nH]cn1)NC(=O)[C@@H]1CCC(=O)N1	0.9	0.22 µg
CC(C)C[C@H](NC(=O)[C@@H](Cc1c(F)c(F)c(F)c(F)c1F)NC(=O)[C@H](Cc1ccc(O)cc1)NC(=O)[C@H](CO)NC(=O)[C@H](Cc1c[nH]c2ccccc12)NC(=O)[C@H](Cc1c[nH]cn1)NC(=O)[C@@H]1CCC(=O)N1)C(=O)N[C@@H](CCCN=C(N)N)C(=O)N1CCC[C@H]1C(=O)NCC(N)=O	1.2	0.12 µg
CC(C)C[C@H](NC(=O)[C@@H](Cc1ccc2ccccc2c1Br)NC(=O)[C@H](Cc1ccc(O)cc1)NC(=O)[C@H](CO)NC(=O)[C@H](Cc1c[nH]c2ccccc12)NC(=O)[C@H](Cc1c[nH]cn1)NC(=O)[C@@H]1CCC(=O)N1)C(=O)N[C@@H](CCCN=C(N)N)C(=O)N1CCC[C@H]1C(=O)NCC(N)=O	1	0.15 µg
CCNC(=O)[C@@H]1CCCN1C(=O)[C@H](CCCN=C(N)N)NC(=O)[C@H](CC(C)C)NC(=O)[C@@H](Cc1ccc2ccccc2c1)NC(=O)[C@H](Cc1ccc(O)cc1)NC(=O)[C@H](CO)NC(=O)[C@H](Cc1cccc2ccccc12)NC(=O)[C@H](Cc1c[nH]cn1)NC(=O)[C@@H]1CCC(=O)N1	0.9	0.16 µg
CCNC(=O)[C@@H]1CCCN1C(=O)[C@H](CCCN=C(N)N)NC(=O)[C@H](CC(C)C)NC(=O)[C@@H](CC(c1ccccc1)c1ccccc1)NC(=O)[C@H](Cc1ccc(O)cc1)NC(=O)[C@H](CO)NC(=O)[C@H](Cc1c[nH]c2ccccc12)NC(=O)[C@H](Cc1c[nH]cn1)NC(=O)[C@@H]1CCC(=O)N1	0.9	0.11 µg
CC(C)C[C@H](NC(=O)[C@@H](CC1CCCCC1)NC(=O)[C@H](Cc1ccc(O)cc1)NC(=O)[C@H](CO)NC(=O)[C@H](Cc1c[nH]c2ccccc12)NC(=O)[C@H](Cc1c[nH]cn1)NC(=O)[C@@H]1CCC(=O)N1)C(=O)N[C@@H](CCCN=C(N)N)C(=O)N1CCC[C@H]1C(=O)NCC(N)=O	0.5	0.3 µg
CC(C)C[C@H](NC(=O)[C@@H](Cc1ccc(C(F)(F)F)cc1)NC(=O)[C@H](Cc1ccc(O)cc1)NC(=O)[C@H](CO)NC(=O)[C@H](Cc1c[nH]c2ccccc12)NC(=O)[C@H](Cc1c[nH]cn1)NC(=O)[C@@H]1CCC(=O)N1)C(=O)N[C@@H](CCCN=C(N)N)C(=O)N1CCC[C@H]1C(=O)NCC(N)=O	1.4	0.11 µg
